Screening data (PubChem BioAssay)
Hits are enriched below; roughly 2.5% of the tested compounds scored in any of these assays.
MEKK2wt PB1 HTS = raises or lowers MEK5 binding to wildtype human MEKK2 PB1 domain. bead flow cytometry, Alexa488-MEK5 binding to MEKK2 WT; actives lie on both sides. Q9Y2U5. AID 1531. 1.1% of 290,000 active. binding response (% of control), % at 10 µM; in the data active means binding response below about 67% or above about 130%
ABCG2 inh = blocks JC-1 efflux by human ABCG2 transporter; IgMXP3 cells, flow cytometry; 0.1% of 190,000 active; Q9UNQ0; inhibition, % at 6.6 µM;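 active means inhibition above 80%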
Target sequence (Q9UNQ0 whole entry, looked up): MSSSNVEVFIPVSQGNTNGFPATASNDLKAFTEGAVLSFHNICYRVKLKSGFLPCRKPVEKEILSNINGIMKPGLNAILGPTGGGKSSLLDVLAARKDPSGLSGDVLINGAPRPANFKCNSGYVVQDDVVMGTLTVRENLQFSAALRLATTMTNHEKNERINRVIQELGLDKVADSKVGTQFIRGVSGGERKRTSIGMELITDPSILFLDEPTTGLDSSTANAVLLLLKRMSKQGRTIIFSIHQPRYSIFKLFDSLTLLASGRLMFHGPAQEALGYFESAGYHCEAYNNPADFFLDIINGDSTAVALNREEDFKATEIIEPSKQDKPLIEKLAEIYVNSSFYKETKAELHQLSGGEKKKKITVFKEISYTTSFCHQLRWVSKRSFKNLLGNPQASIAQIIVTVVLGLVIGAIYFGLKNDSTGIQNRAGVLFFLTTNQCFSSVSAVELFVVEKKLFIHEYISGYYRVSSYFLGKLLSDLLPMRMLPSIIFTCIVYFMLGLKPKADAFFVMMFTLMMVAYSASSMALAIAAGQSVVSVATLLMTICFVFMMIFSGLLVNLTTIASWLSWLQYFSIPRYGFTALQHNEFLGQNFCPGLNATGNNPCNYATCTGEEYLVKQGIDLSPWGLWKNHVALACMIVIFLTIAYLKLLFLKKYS
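Test system: IgMXP3 (ABCG2) plus far-red-tagged CCRF-Adr (ABCB1) cells. Reagent: JC-1 dye as substrate. Timing: 10 min exposure at 25 °C with rotation, no wash. Measured by: flow cytometric JC-1 green MFI at 530 nm. Read-out: percent efflux inhibition, scaled nicardipine 100% to DMSO 0%. Control set: nicardipine and DMSO wells.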
MEKK2mut PB1 HTS = signal of MEK5 binding to mutant human MEKK2 PB1 domain. bead flow cytometry, Alexa488-MEK5 binding to MEKK2 mutant. percent response, % at 10 µM. 0.35% of 290,000 active. AID 1530; in the data active means percent response above about 24%, passing the limit was not always enough
Efflux pump inh = inhibitors of Candida antifungal efflux pumps expressed in yeast. 0.44% of 330,000 active. S. cerevisiae Candida pump triplex, Nile Red efflux. AID 485275. inhibition, % at 10 µM;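 active means plate passing quality check with inhibition over a set limit, or well fluorescence over plate mean plus 4 SD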;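 further: Nile Red retained in pooled yeast measured as flow cytometry median fluorescence; higher means more Nile Red kept so more efflux inhibition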
ABCB1 inh = human ABCB1 inhibition, ABCG2 as counter-screen; AID 1326; CCRF-Adr cells, JC-1 efflux, flow cytometry; P08183; inhibition, % at 6.6 µM; 0.067% of 190,000 active; in the data active means inhibition above about 40%;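 further: higher value means more JC-1 retained so stronger ABCB1 efflux block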
MEKK3 PB1 HTS = MEKK3-MEK5 PB1 interaction, increase or decrease; bead-based flow cytometry, Alexa488-MEK5 binding to MEKK3; actives lie on both sides; 0 = blocked by unlabeled MEK5, 100 = vehicle; binding response (% of control), % at 10 µM; 1.4% of 290,000 active;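 active means binding response more than 3 SD above or below the average of its plate-row segment, actives on both sides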;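 further: Alexa488 bead fluorescence after subtracting the streptavidin-only scavenger bead signal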
MEKK2wt confirm = raises or lowers MEK5 binding to wildtype human MEKK2, retest; AID 1892; bead flow cytometry, Alexa488-MEK5 binding to MEKK2 WT; actives lie on both sides; shares compounds with MEKK3 PB1 HTS; 2.4% of 5,900 active; binding response (% of control), % at 10 µM; in the data active means binding response below about 16% or above about 210%; inactive means in between
MEKK2mut-MEK5 = signal of MEK5 binding to mutant human MEKK2, retest. bead flow cytometry, Alexa488-MEK5 binding to MEKK2 mutant. 2% of 5,900 active. percent response, % at 10 µM. shares compounds with MEKK3 PB1 HTS; in the data active means percent response mostly above about 71%, no sharp cut-off; inactive means mostly below about 38%;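 further: higher means compound restores mutant binding toward wildtype level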
MEKK3 confirm = MEKK3-MEK5 PB1 inhibition, single concentration confirmation; shares compounds with MEKK3 PB1 HTS; bead flow cytometry, Alexa488-MEK5 binding to MEKK3; active compounds read low; binding response (% of control), % at 10 µM; 1.8% of 5,900 active;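 active means binding response below 72% of control, or above a set upper limit, though filed actives all read lower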;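 further: lower values mean stronger disruption of MEK5 binding to MEKK3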
A number is an active result; 0 = inactive; - = not tested or not shown; [ ] = dose if it differs, or a comment.

SMILES	MEKK2wt PB1 HTS	ABCG2 inh	MEKK2mut PB1 HTS	Efflux pump inh	ABCB1 inh	MEKK3 PB1 HTS	MEKK2wt confirm	MEKK2mut-MEK5	MEKK3 confirm
COc1ccc(S(=O)(=O)N2CCN(C(=O)c3cc(-c4ccc(C)cc4)n[nH]3)CC2)cc1	0	-	0	0	-	0	-	-	-
COc1ccc(-n2ncc3c2CC(C)(C)CC3NC(=O)c2ccnn2C)cc1 (centres undefined)	0	-	0	0	-	0	-	-	-
COc1ccc(NC(=O)Cn2c(=O)n(CC3CCCO3)c(=O)c3ccccc32)c(OC)c1 (centres undefined)	0	0	0	0	0	0	-	-	-
CC(C)OP(=O)(c1ccccc1)c1ccccc1	0	0	0	0	0	153	0	0	0
Cc1noc(C)c1C(=O)OCC(=O)NC(=O)NC12CC3CC(CC(C3)C1)C2	0	0	0	0	0	0	-	-	-
O=C(O)CC(NS(=O)(=O)c1c(F)cc(F)cc1Br)c1ccccc1Cl (centres undefined)	0	0	279	0	0	0	0	0	0
COc1cc2c(cc1OC)CN(C(=S)Nc1c(C)cccc1C)CC2	0	0	0	0	0	0	-	-	-
Cc1nc2ccccn2c1C(=O)Nc1ccc2c(c1)OCCO2	0	0	0	0	0	132.0	0	0	0
Cn1ccnc1C(=O)C1CCCN(Cc2cn[nH]c2-c2ccc(-c3ccccc3)cc2)C1 (centres undefined)	148	0	0	0	0	0	0	0	0
FC(F)Oc1ccc(NC(=S)N2CCc3ccccc32)cc1	0	0	0	0	0	0	-	-	-
CC(=O)NC(CCS(C)(=O)=O)C(=O)Nc1ccc(F)cc1Cl (centres undefined)	-	0	-	0	0	-	-	-	-
CCCCCCCOC(=O)C[N+](C)(C)CCOC1CC2CCC1(C)C2(C)C (centres undefined)	163.0	0	0	-	0	0	0	0	0
O=c1[nH]c2ccc([N+](=O)[O-])cc2nc1/C=C(\O)c1ccccc1	0	-	0	0	-	0	-	-	-
CC(C)NCC(O)COc1ccc2c(c1)CCC2 (centres undefined)	0	0	0	0	0	140.0	0	0	0
Cc1ccccc1C(=O)NC1CCN(CC(=O)Nc2ccc3c(c2)OCCO3)CC1	0	0	0	0	0	0	-	-	-
O=C(O)c1ccc2nc(CO)[nH]c2c1	2.0[inhibitor]	0	0	0	0	2.0[inhibitor]	0	0	0
CN(c1c[nH]c(=O)[nH]c1=O)C1CCCCC1	0	0	0	0	0	69[inhibitor]	0	0	0
COc1ccc2nc(-n3c(O)c(C4=c5ccccc5=NC4=O)[nH]c3=S)sc2c1	0	0	0	0	0	0	-	-	-
CCN(CC(=O)Nc1ccc(N2CCOCC2)cc1)CC(=O)NC(C)(C)C	0	0	0	0	0	0	-	-	-
COc1cc2c(cc1C1NC(=S)NC(C)=C1C(N)=O)CCCC2 (centres undefined)	0	0	0	0	0	0	-	-	-
Cc1n[nH]c(=S)n1-c1cccc(Cl)c1	0	0	0	0	0	74.0[inhibitor]	0	0	0
O=C(Nc1cccc([N+](=O)[O-])c1)c1ccncc1	0	0	0	0	0	141	0	0	0
CCc1cc[n+](CC(=O)Nc2ccc(Cl)cc2Cl)cc1	4.0[inhibitor]	0	0	0	0	3.0[inhibitor]	0	0	0
Cc1ccccc1C(=O)NC=C1C(=O)OC(C)(C)OC1=O	0	0	0	0	0	0	-	-	-
O=C(Nc1cccc(F)c1)C1CCN(C(=O)c2ccc(Cl)cc2)CC1	0	0	0	0	0	145	0	0	0
SMILES	MEKK2wt PB1 HTS	ABCG2 inh	MEKK2mut PB1 HTS	Efflux pump inh	ABCB1 inh	MEKK3 PB1 HTS	MEKK2wt confirm	MEKK2mut-MEK5	MEKK3 confirm
O=C(CCNC(=O)OCc1ccccc1)NC1CCCCC1	0	0	0	0	0	135.0	0	0	0
CCOC(=O)CSc1cc(=O)n(CC)c2ccccc12	0	0	0	0	0	129	0	0	0
COC(=O)CCCCCCCCC(O)C[N+]1(C)CCOCC1 (centres undefined)	27[inhibitor]	-	0	0	-	22[inhibitor]	0	0	0
CC(=O)Nc1ccc(OCC(=O)N2CCC(Cc3ccccc3)CC2)cc1	0	0	0	0	0	0	-	-	-
CCN(CC)CCOC(=O)c1ccc(N/C=C(/C#N)c2nc(-c3ccc4c(c3)OCO4)cs2)cc1	58[inhibitor]	-	0	0	-	22[inhibitor]	0	0	39
Cc1ccc(C(=O)COC(=O)c2ccco2)cc1C	0	-	0	0	-	0	-	-	-
CSc1ccccc1C(=O)NC1CCCc2ccccc21 (centres undefined)	0	-	0	0	-	0	-	-	-
COc1cc(-c2c(NC(=O)c3ccco3)oc3ccccc3c2=O)cc(OC)c1OC	0	-	0	0	-	0	-	-	-
CC(C)(C)c1ccc(S(=O)(=O)N2CC(C(=O)O)Oc3ccc(Cl)cc32)cc1 (centres undefined)	0	-	0	0	-	0	-	-	-
CC(C)Oc1ccc(C(=O)Nc2ccc3c(c2)n(C)c(=O)n3C)cc1	0	-	0	0	-	0	-	-	-
CCO[C@H]1OC(C(=O)NCc2nc3ccccc3[nH]2)=C[C@@H](c2ccccc2)[C@@H]1CCCO	0	0	0	0	0	0	-	-	-
OCCC1CN(CC2CCCCC2)CCN1C1CCCC1 (centres undefined)	0	-	0	0	-	0	-	-	-
CC(=O)c1ccc(OCCOc2ccc(C#N)cc2)cc1	0	-	0	0	-	130	0	0	0
NC1=NC(=O)/C(=C\c2ccsc2)S1	0	0	0	0	0	0	-	-	-
CC(C)CCNC(=S)Nc1ccc([N+](=O)[O-])cc1	0	0	0	0	0	129	0	0	0
CC(=O)Nc1ccc(C(=O)NNC(=O)c2cccs2)cc1	0	0	0	0	0	0	-	-	-
O=C(Nc1ccccc1C(=O)NCC1CCCO1)c1ccc(Cl)cc1 (centres undefined)	0	-	0	0	-	0	-	-	-
CCOC(=O)C1=C(c2ccccc2)NC(N)=NC1c1ccc(OCc2ccc(C(=O)OC)cc2)cc1 (centres undefined)	194	-	0	0	-	0	260	76	0
CCOc1ccc(/C(O)=C2\C(=O)C(=O)N(c3cc(C)on3)C2c2ccccc2OC)cc1 (centres undefined)	2.0[inhibitor]	0	0	0	0	2.0[inhibitor]	0	0	0
